According to ChEMBL document CHEMBL1129793, “Quantitative structure-activity relationships for the in vitro antimycobacterial activity of pyrazinoic acid esters” (J Med Chem, 1996):

Tests used:
[1] = T1/2 in equine serum; format: ADME, organism-based, Equus caballus; details: horse
Method in brief: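 Ester from a 1 mg/mL stock was mixed with 5% aqueous equine serum in 0.01 M KH2PO4, pH 7.2. Remaining ester was measured by isocratic reverse-phase HPLC (80% acetonitrile/20% 0.1 M sodium acetate, pH 5.0), with UV detection at 265 nm against a standard curve. Half-life is the time to 50% conversion to the acid.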

[2] = Partition coefficient (logP); format: physicochemical; details: octanol/water
Mycobacterium avium [3] = assay: In vitro activity against Mycobacterium avium (MAC-101).; format: functional
Method in brief: (§1)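 Broth macrodilution MIC. Cultures were grown in modified Middlebrook 7H10 broth (agar and malachite green omitted) with 10% OADC and 0.05% Tween 80, shaken at 37 °C for 3 days, then diluted in 7H10 broth to 1 Klett unit/mL. Test agents were dissolved in water or DMSO and filter-sterilised, then serially diluted 2-fold in 7H10 broth at pH 5.8. Tubes were shaken at 37 °C for 7–10 days, with a drug-free control. MIC was the lowest concentration with no visible turbidity, expressed in mmol/L.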

[4] = system: Mycobacterium tuberculosis; assay: In vitro activity against Mycobacterium tuberculosis (ATCC 27294); format: functional; method in brief: as §1
[5] = system: Mycobacterium tuberculosis; assay: In vitro activity against Mycobacterium tuberculosis (ATCC 35801); format: functional; method in brief: as §1
[6] = system: Mycobacterium tuberculosis; assay: In vitro activity against Mycobacterium tuberculosis (ATCC 35828); format: functional; method in brief: as §1
Mycobacterium avium [7] = assay: In vitro activity against Mycobacterium avium (ATCC 49601).; format: functional; method in brief: as §1
Mycobacterium kansasii = assay: in vitro activity against Mycobacterium kansasii (SWK).; format: functional
Method in brief: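 M. kansasii clinical isolate SWK was grown 3 days at 37 °C with shaking in modified Middlebrook 7H10 broth with 10% OADC and 0.05% Tween 80, then diluted. It was tested in serial 2-fold dilutions in 7H10 broth at pH 5.8, shaken at 37 °C for 7–10 days, with a drug-free control. MIC was the lowest concentration giving no visible turbidity, expressed in mmol/L.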

| Compound | half-life [1] [min] | logP [2] | Log 1/MMIC (Mycobacterium avium [3]) | Log 1/MMIC [4] | Log 1/MMIC [5] | Log 1/MMIC [6] | Log 1/MMIC (Mycobacterium avium [7]) | Log 1/MMIC (Mycobacterium kansasii) |
| --- | --- | --- | --- | --- | --- | --- | --- | --- |
| CCCCCCCC(C)(CCCCC)OC(=O)c1cnc(Cl)cn1 (stereo not given) | 3170 | 6.96 | 0.744 | 2.249 | 1.948 | 1.647 | 0.744 | – |
| CCCCCCCC(C)OC(=O)c1cnc(Cl)cn1 (stereo not given) | 30 | 4.14 | 0.949 | 2.455 | 2.756 | 2.153 | 0.949 | 3.977 |
| CCCCOC(=O)c1cnc(Cl)cn1 | 5.5 | 2.21 | 0.526 | 2.934 | 3.633 | 2.633 | 0.225 | 2.33 |
| CCCCCCCCC(C)(CCCC)OC(=O)c1cnc(Cl)cn1 (stereo not given) | 1140 | 7.05 | 0.744 | – | – | 1.647 | 0.744 | 1.346 |
| CCCCCCCCCCOC(=O)c1cnccn1 | 0.8 | 4.58 | 0.917 | 2.723 | 3.024 | 3.024 | 1.519 | 3.723 |
| CCCCCCCCCCOC(=O)c1cnc(F)cn1 | 4 | 5.08 | 0.946 | 2.15 | 1.849 | 1.849 | 0.946 | 2.451 |
| CCCCCCCCCOC(=O)c1cnc(C)cn1 | 1 | 4.46 | 0.616 | 2.422 | 2.422 | – | 0.917 | 2.121 |
| CC(C)COC(=O)c1cnc(Cl)cn1 | 11.8 | 1.97 | 0.526 | 2.031 | 2.934 | 2.031 | 0.526 | 2.33 |
| CCCCCCCCC(C)(C)OC(=O)c1cnc(Cl)cn1 | 957 | 5.51 | 0.388 | 1.592 | 2.796 | 1.592 | 0.388 | 2.194 |
| CCCCCCC(C)(C)OC(=O)c1cnc(Cl)cn1 | 510 | 4.39 | 0.648 | 3.057 | 1.852 | 3.057 | 0.648 | 2.455 |
| CCCCCCC(C)(CCCCCC)OC(=O)c1cnc(Cl)cn1 | 1080 | 7.08 | 0.744 | 3.152 | 2.851 | 2.851 | 1.346 | 2.249 |
| CCCCCC(C)OC(=O)c1cnc(Cl)cn1 (stereo not given) | 16.2 | 3 | 0.904 | 3.631 | 2.711 | 3.631 | 0.904 | 3.313 |
| CCCCCCCCCC(C)(C)OC(=O)c1cnc(Cl)cn1 | 902 | 6.01 | 0.106 | 1.611 | 2.514 | 1.31 | 0.106 | 2.815 |
| CCCCCC(C)(CCCCC)OC(=O)c1cnc(Cl)cn1 | 360 | 5.82 | 0.708 | – | – | 1.31 | 0.708 | 1.611 |
| CCCCCCC(C)(CCCC)OC(=O)c1cnc(Cl)cn1 (stereo not given) | 648 | 5.93 | 0.106 | – | 1.611 | 1.31 | 0.106 | 1.912 |
| CCCCCCCCC(CC)OC(=O)c1cnc(Cl)cn1 (stereo not given) | 9 | 5.99 | 0.087 | 3.097 | 2.495 | 2.495 | 0.087 | 3.398 |
| CCCCCC(C)(CCCC)OC(=O)c1cnc(Cl)cn1 (stereo not given) | 390 | 5.3 | 0.087 | 1.893 | 1.592 | – | 0.087 | 1.291 |
| CCCCCCCCCCCOC(=O)c1cnc(Cl)cn1 | 6 | 5.98 | 1.291 | 3.097 | 2.796 | 2.796 | 1.592 | 3.717 |

| Compound | half-life [1] [min] | logP [2] | Log 1/MMIC (Mycobacterium avium [3]) | Log 1/MMIC [4] | Log 1/MMIC [5] | Log 1/MMIC [6] | Log 1/MMIC (Mycobacterium avium [7]) | Log 1/MMIC (Mycobacterium kansasii) |
| --- | --- | --- | --- | --- | --- | --- | --- | --- |
| CCCCCCCCCCOC(=O)c1cnc(Cl)cn1 | 1.9 | 5.48 | 0.97 | – | 3.077 | – | 1.271 | 2.776 |
| CCCCCCC(C)(CCCCC)OC(=O)c1cnc(Cl)cn1 (stereo not given) | 1410 | 6.45 | 0.726 | 2.232 | – | 1.329 | 0.726 | 1.63 |
| CCCCCC(CC)OC(=O)c1cnc(Cl)cn1 (stereo not given) | 7 | 4.24 | 0.626 | 2.734 | 3.035 | 3.035 | 0.927 | 3.955 |
| CCCCCCC(CCCCCC)OC(=O)c1cnc(Cl)cn1 | 60 | 7.04 | 1.329 | 3.135 | – | – | 0.726 | 2.834 |
| CCCCCCCC(C)(CCCC)OC(=O)c1cnc(Cl)cn1 (stereo not given) | 600 | 6.44 | 0.124 | 1.63 | 1.931 | – | 0.124 | 1.329 |
| CCCCCCCCOC(=O)c1cnc(Cl)cn1 | 1.3 | 4.48 | 1.228 | 3.654 | – | – | 1.228 | 3.955 |
| CCCCCOC(=O)c1cnc(Cl)cn1 | 3.2 | 2.73 | 0.854 | 3.581 | 2.961 | 3.262 | 0.854 | 3.882 |
| CCOC(=O)c1cnc(Cl)cn1 | 110 | 1.19 | 0.164 | 2.271 | – | 1.067 | 0.164 | 1.97 |
| CCCCCCC(C)OC(=O)c1cnc(Cl)cn1 (stereo not given) | 28.2 | 3.63 | 0.927 | – | – | – | 0.927 | 3.035 |
| CCCCCCCCCCCC(C)OC(=O)c1cnc(Cl)cn1 (stereo not given) | 50 | 6.25 | 0.124 | 2.232 | 2.834 | 2.834 | 1.027 | 3.754 |
| CCCCCCCCCC(C)OC(=O)c1cnc(Cl)cn1 (stereo not given) | 29.6 | 5.25 | 1.291 | 3.087 | 3.398 | 2.495 | 1.291 | 3.097 |
| O=C(OCc1ccccc1)c1cnc(Cl)cn1 | 5 | 2.39 | 1.493 | – | 2.697 | – | 1.794 | 2.396 |
| CC(C)(C)OC(=O)c1cnc(Cl)cn1 | 1200 | 1.7 | 0.225 | 1.73 | 2.031 | 1.73 | 2.33 | 2.633 |
| CCCOC(=O)c1cnc(Cl)cn1 | 18.7 | 1.67 | 1.098 | 3.524 | 3.825 | – | 1.098 | 2.904 |
| CCCCCCCOC(=O)c1cnc(Cl)cn1 | 3.2 | 3.87 | 1.506 | 3.631 | – | – | 1.205 | 3.932 |
| CCC(C)(CC)OC(=O)c1cnc(Cl)cn1 | 1020 | 2.74 | -0.023 | 1.482 | 1.482 | 1.783 | -0.023 | 2.084 |
| CCCCCCOC(=O)c1cnc(Cl)cn1 | 2.2 | 3.36 | 0.88 | 3.288 | 3.288 | 2.686 | 1.181 | 4.21 |
